# Measurements published in ChEMBL document CHEMBL2384909, “Development of Novel Alkene Oxindole Derivatives As Orally Efficacious AMP-Activated Protein Kinase Activators” (ACS Med Chem Lett, 2013).
# Calls of active or inactive are those of the source. The rule behind the calls is not given here.
# How the values were obtained:
# Mus musculus [1] = assay: Antidiabetic activity in diet-induced obese C57BL/6J mouse assessed as reduction in plasma triglyceride at 50 mg/kg, po qd for 4 weeks (reference value: 0.62 +/- 0.02 mM); assay type: functional
# Cytochrome P450 2D6 = Cytochrome P450 2D6 (Homo sapiens, UniProt P10635); assay: Inhibition of CYP2D6 (unknown origin); assay type: ADME
# [2] = Drug metabolism in mouse liver microsomes; assay type: ADME, Microsome
# [3] = molecular target: Serine/threonine-protein kinase MARK2 (Homo sapiens) (UniProt Q7KZI7); assay: Activity at MARK2 (unknown origin)
# Cytochrome P450 2C9 = Cytochrome P450 2C9 (Homo sapiens, UniProt P11712); assay: Inhibition of CYP2C9 (unknown origin); assay type: ADME
# Mus musculus [4] = assay: Upregulation of CPT2 gene expression in C57BL/6J mouse muscles at 15 to 150 mg/kg, po; assay type: functional, organism-based; conditions: Muscle tissue
# Mus musculus [5] = assay: Upregulation of FABP3 gene expression in C57BL/6J mouse muscles at 15 to 150 mg/kg, po; assay type: functional, organism-based; conditions: Muscle tissue
# [6] = Half life in Wistar rat at 10 mg/kg, po by LC-MS/MS analysis; assay type: ADME, organism-based; design: dose 10 mg/kg, route oral; conditions: in vivo
# L6 [7] = assay: Activation of AMPK in rat L6 cells assessed as stimulation of glucose uptake after 15 mins; assay type: cell-based
# [8] = AUC (0 to 24 hrs) in Wistar rat at 2 mg/kg, iv by LC-MS/MS analysis; assay type: ADME, organism-based; design: time < 24 hr, dose 2 mg/kg, route intravenous; conditions: plasma
# [9] = Plasma concentration in Wistar rat at 10 mg/kg, po after 4 hrs by LC-MS/MS analysis; assay type: ADME, organism-based; design: dose 10 mg/kg, route oral
# L6 [10] = assay: Activation of AMPK alpha1 D159A/alpha2 K45R mutant in rat L6 cells assessed as stimulation of glucose uptake after 15 mins; assay type: cell-based
# [11] = Terminal half life in Wistar rat at 2 mg/kg, iv by LC-MS/MS analysis; assay type: ADME, organism-based; design: dose 2 mg/kg, route intravenous; conditions: in vivo, read-out: beta t1/2 (converted)
# Mus musculus [12] = assay: Antidiabetic activity in diet-induced obese C57BL/6J mouse assessed as improved glucose tolerance at 50 to 150 mg/kg, po qd for 4 weeks by glucose tolerance test
# [13] = Oral bioavailability in Wistar rat at 10 mg/kg by LC-MS/MS analysis; assay type: ADME, organism-based; conditions: in vivo
# [14] = molecular target: Maternal embryonic leucine zipper kinase (Homo sapiens) (UniProt Q14680); assay: Activity at MELK (unknown origin)
# Mus musculus [15] = assay: Upregulation of PGC1alpha gene expression in C57BL/6J mouse muscles at 15 to 150 mg/kg, po; assay type: functional, organism-based; conditions: Muscle tissue
# Mus musculus [16] = assay: Upregulation of UCP2 gene expression in C57BL/6J mouse muscles at 15 to 150 mg/kg, po; assay type: functional, organism-based; conditions: Muscle tissue
# [17] = AUC (0 to 24 hrs) in Wistar rat at 10 mg/kg, po by LC-MS/MS analysis; assay type: ADME, organism-based; design: time < 24 hr, dose 10 mg/kg, route oral; conditions: plasma
# Mus musculus [18] = assay: Upregulation of PDK4 gene expression in C57BL/6J mouse muscles at 15 to 150 mg/kg, po; assay type: functional, organism-based; conditions: Muscle tissue
# [19] = molecular target: Voltage-gated inwardly rectifying potassium channel KCNH2 (Homo sapiens, UniProt Q12809); assay: Inhibition of human ERG
# Cytochrome P450 3A4 = Cytochrome P450 3A4 (Homo sapiens, UniProt P08684); assay: Inhibition of CYP3A4 (unknown origin); assay type: ADME
# AMPK alpha2/beta1/gamma1 = AMPK alpha2/beta1/gamma1 (Homo sapiens, UniProt P54619+P54646+Q9Y478); assay: Activation of recombinant AMPK alpha2beta1gamma1 (unknown origin) after 2 hrs by scintillation proximity assay; assay type: protein-complex assay
# How it was run: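 Activation of bacterially expressed AMPK α2β1γ1 was measured by scintillation proximity assay. Efficacy is expressed relative to AMP.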
# L6 [20] = assay: Induction of AMPK phosphorylation in rat L6 cells by Western blotting analysis; assay type: cell-based
# Mus musculus [21] = assay: Antidiabetic activity in diet-induced obese C57BL/6J mouse assessed as increase in insulin tolerance at 15 to 150 mg/kg, po qd for 4 weeks by insulin tolerance test relative to control; assay type: functional, organism-based
# Liver microsomes = assay: Drug metabolism in rat liver microsomes; assay type: ADME, Microsome
# [22] = molecular target: AMPK alpha2/beta1/gamma1 (Homo sapiens) (UniProt P54646+P54619+Q9Y478); assay: Activation of recombinant AMPK alpha2beta1gamma1 (unknown origin) at 20 ug/mL after 2 hrs by scintillation proximity assay relative to AMP; assay type: protein-complex assay
# Cytochrome P450 1A2 = molecular target: T1, Cytochrome P450 1A2 (Homo sapiens, UniProt P05177); assay: Inhibition of CYP1A2 (unknown origin); assay type: ADME
# T1 sequence (P05177 whole entry): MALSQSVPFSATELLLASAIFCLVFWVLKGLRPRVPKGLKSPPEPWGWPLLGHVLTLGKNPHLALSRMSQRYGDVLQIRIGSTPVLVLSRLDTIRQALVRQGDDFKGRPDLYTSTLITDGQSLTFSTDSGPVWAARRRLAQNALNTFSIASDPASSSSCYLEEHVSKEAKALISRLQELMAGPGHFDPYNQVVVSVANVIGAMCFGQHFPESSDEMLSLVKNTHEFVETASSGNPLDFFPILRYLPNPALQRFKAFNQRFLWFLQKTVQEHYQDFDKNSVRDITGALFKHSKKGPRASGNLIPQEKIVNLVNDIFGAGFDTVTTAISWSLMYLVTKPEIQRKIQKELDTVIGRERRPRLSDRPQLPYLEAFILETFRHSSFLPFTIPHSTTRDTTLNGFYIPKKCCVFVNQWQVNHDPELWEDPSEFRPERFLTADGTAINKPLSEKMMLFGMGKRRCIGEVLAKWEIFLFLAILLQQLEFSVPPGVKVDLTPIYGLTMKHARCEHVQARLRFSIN
# Mus musculus [23] = assay: Antidiabetic activity in diet-induced obese C57BL/6J mouse assessed as reduction in plasma triglyceride at 150 mg/kg, po qd for 4 weeks (reference value: 0.62 +/- 0.02 mM); assay type: functional
# Mus musculus [24] = assay: Upregulation of medium chain acyl CoA dehydrogenase gene expression in C57BL/6J mouse muscles at 15 to 150 mg/kg, po; assay type: functional, organism-based; conditions: Muscle tissue
# Mus musculus [25] = assay: Antidiabetic activity in diet-induced obese C57BL/6J mouse assessed as decrease in AUC at 50 to 150 mg/kg, po qd for 4 weeks by glucose tolerance test relative to control; assay type: functional; design: scale not given: the % may be the effect or the level left; conditions: dose mg/kg 50-150
# [26] = AUC (0 to infinity) in Wistar rat at 2 mg/kg, iv by LC-MS/MS analysis; assay type: ADME, organism-based; design: time infinity, dose 2 mg/kg, route intravenous; conditions: plasma
# L6 [27] = assay: Induction of AMPK-mediated ACC phosphorylation in rat L6 cells by Western blotting analysis; assay type: cell-based
# [28] = AUC (0 to infinity) in Wistar rat at 10 mg/kg, po by LC-MS/MS analysis; assay type: ADME, organism-based; design: time infinity, dose 10 mg/kg, route oral; conditions: plasma
# Mus musculus [29] = assay: Upregulation of CPT1 gene expression in C57BL/6J mouse muscles at 15 to 150 mg/kg, po; assay type: functional, organism-based; conditions: Muscle tissue
# Sequence of AMPK alpha2/beta1/gamma1 (Homo sapiens) (P54619 whole entry partner): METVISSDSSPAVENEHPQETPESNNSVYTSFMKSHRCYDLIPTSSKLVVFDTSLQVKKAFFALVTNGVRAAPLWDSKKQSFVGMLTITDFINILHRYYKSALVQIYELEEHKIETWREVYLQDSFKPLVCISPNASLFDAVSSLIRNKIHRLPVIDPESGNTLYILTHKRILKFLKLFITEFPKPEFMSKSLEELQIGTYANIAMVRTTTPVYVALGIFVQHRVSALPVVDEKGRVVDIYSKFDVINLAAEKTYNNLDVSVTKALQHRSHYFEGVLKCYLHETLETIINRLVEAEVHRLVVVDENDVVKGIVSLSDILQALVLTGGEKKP
# Sequence of AMPK alpha2/beta1/gamma1 (Homo sapiens) (P54646 whole entry): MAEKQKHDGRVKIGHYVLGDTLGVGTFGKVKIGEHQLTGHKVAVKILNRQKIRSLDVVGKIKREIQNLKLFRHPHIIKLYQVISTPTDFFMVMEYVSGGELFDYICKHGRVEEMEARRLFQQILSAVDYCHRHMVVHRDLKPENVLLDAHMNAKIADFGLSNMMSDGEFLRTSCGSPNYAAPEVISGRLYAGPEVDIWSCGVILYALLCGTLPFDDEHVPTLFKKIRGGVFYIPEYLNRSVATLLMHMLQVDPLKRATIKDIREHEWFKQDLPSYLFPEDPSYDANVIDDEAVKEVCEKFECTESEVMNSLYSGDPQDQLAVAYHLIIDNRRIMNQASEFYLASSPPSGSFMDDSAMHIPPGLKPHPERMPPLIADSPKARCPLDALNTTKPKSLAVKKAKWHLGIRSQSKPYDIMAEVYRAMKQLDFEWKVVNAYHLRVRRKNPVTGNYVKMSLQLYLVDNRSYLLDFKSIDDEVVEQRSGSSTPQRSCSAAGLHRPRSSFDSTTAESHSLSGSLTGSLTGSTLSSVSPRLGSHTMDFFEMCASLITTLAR
# Sequence of AMPK alpha2/beta1/gamma1 (Homo sapiens) (Q9Y478 2-270 partner limits assumed): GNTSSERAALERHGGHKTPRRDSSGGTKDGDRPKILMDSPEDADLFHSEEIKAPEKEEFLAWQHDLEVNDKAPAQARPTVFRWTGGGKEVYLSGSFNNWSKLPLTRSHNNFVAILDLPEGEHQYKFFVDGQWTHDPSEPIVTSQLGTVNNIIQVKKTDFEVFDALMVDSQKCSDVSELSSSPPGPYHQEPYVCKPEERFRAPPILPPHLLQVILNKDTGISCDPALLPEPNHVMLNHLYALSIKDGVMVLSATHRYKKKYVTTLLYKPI
# Sequence of Voltage-gated inwardly rectifying potassium channel KCNH2 (Q12809 whole entry): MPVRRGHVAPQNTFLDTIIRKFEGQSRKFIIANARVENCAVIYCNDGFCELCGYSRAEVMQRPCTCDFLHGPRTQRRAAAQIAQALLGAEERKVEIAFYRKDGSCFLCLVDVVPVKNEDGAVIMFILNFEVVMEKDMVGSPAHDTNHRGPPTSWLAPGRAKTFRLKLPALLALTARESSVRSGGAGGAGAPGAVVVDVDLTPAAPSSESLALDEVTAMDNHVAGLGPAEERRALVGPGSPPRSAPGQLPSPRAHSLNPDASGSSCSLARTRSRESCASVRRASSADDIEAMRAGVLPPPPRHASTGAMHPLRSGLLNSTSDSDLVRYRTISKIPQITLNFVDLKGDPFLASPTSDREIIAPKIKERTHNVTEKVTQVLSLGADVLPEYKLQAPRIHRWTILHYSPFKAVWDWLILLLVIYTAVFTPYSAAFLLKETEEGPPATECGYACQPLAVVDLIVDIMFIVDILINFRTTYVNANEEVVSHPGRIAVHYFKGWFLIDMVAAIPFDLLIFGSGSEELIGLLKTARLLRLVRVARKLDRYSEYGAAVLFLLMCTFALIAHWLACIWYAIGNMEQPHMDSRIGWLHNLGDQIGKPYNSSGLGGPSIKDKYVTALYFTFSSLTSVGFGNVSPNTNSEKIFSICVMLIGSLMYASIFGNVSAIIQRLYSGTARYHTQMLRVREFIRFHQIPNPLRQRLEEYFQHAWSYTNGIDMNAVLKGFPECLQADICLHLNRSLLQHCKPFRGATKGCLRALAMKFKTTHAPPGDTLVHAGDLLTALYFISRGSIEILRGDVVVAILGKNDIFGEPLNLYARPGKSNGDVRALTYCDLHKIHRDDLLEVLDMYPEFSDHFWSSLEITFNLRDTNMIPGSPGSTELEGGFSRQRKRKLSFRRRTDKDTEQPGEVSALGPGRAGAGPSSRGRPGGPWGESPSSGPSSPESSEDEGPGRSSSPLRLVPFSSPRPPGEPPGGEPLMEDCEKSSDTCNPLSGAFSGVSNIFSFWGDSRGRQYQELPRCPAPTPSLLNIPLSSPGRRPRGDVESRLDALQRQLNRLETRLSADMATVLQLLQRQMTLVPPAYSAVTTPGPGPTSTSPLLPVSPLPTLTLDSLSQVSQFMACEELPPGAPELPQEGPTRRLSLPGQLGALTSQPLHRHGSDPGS
# Sequence of Cytochrome P450 2D6 (P10635 whole entry): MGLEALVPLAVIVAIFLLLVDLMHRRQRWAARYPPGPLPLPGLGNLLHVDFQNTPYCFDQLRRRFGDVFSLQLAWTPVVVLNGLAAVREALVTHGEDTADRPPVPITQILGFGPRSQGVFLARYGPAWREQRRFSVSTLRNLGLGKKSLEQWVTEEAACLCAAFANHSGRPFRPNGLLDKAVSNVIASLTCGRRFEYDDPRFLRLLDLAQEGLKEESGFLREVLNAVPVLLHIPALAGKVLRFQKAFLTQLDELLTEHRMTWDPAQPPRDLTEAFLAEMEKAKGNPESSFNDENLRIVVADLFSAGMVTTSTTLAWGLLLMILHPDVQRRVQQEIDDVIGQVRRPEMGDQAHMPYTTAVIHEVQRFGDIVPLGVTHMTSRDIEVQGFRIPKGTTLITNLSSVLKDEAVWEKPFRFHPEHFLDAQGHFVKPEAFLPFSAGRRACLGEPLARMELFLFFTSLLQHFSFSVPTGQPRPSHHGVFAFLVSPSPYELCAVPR
# Sequence of AMPK alpha2/beta1/gamma1 (P54646 whole entry): as the sequence (P54646 whole entry) above
# Sequence of AMPK alpha2/beta1/gamma1 (P54619 whole entry): as the sequence (P54619 whole entry partner) above
# Sequence of AMPK alpha2/beta1/gamma1 (Q9Y478 whole entry): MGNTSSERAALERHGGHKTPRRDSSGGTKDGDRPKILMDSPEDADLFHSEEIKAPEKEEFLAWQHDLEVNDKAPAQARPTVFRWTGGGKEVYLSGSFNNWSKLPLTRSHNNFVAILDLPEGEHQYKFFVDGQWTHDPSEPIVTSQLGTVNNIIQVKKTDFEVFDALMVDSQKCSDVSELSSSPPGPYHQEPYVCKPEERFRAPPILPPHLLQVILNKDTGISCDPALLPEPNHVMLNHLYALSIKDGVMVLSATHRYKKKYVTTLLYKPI
# Sequence of Cytochrome P450 3A4 (P08684 whole entry): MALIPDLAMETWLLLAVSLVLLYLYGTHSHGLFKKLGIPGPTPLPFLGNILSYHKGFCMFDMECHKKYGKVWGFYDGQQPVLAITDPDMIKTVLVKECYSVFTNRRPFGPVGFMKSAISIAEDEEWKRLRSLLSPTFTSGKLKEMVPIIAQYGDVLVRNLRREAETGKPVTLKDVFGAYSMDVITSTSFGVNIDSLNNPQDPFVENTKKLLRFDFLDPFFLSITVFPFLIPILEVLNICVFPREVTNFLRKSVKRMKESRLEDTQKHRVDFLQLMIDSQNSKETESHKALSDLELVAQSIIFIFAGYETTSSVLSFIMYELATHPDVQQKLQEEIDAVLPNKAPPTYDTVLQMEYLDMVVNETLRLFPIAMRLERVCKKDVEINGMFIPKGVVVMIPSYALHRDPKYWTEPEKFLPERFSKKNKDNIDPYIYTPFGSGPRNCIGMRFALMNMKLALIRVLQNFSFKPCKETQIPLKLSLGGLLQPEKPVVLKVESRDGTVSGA
# Sequence of Serine/threonine-protein kinase MARK2 (Homo sapiens) (Q7KZI7 whole entry): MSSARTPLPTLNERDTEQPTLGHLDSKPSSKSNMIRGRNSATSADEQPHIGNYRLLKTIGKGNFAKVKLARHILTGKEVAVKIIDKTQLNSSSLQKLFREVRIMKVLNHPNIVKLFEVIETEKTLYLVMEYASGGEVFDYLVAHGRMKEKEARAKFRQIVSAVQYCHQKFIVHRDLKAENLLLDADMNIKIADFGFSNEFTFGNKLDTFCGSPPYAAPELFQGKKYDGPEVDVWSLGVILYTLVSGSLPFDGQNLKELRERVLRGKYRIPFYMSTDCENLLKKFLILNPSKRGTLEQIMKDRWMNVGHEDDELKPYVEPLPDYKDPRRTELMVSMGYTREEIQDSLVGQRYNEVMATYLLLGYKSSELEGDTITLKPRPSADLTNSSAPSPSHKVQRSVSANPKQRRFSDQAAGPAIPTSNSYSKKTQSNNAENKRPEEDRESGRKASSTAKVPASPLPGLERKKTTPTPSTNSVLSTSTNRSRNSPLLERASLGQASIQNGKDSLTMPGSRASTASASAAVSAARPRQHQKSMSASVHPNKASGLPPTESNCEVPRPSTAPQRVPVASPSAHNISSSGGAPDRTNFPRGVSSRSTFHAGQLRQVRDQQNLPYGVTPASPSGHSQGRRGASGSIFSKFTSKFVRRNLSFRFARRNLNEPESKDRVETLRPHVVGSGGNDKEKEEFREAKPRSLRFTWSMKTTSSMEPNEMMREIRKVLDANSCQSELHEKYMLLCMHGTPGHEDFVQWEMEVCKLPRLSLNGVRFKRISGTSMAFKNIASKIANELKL
# Sequence of Cytochrome P450 2C9 (P11712 whole entry): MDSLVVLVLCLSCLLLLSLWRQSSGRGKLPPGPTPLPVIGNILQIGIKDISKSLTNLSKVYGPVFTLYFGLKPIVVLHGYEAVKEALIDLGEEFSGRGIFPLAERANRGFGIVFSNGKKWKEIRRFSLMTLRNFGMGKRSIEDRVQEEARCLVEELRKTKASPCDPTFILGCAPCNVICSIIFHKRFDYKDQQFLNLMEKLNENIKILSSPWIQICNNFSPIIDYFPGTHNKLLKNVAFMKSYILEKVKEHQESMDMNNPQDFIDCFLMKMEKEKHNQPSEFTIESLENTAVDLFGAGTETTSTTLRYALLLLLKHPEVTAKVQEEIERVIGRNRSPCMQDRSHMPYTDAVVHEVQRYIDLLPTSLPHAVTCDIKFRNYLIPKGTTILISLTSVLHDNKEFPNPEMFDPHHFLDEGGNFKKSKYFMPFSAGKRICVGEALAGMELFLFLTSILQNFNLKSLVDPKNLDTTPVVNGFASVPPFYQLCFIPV
compound,measurement,setting,value
O=C(O)c1cccc(CN2C(=O)/C(=C(\c3ccccc3)c3ccc(Cl)cc3)c3ccccc32)c1,Activity,Mus musculus [1],0.52 mM
same,inhibition (INH),Cytochrome P450 2D6,Not Active
same,Drug metabolism,[2],Not Active
same,Activity,[3],inactive
same,inhibition (INH),Cytochrome P450 2C9,Not Active
same,Activity,Mus musculus [4],Active
same,Activity,Mus musculus [5],Active
same,half-life,[6],4 h
same,Activity,L6 [7],Dose-dependent effect
same,AUC(0-t) at 24 h,[8],17300 ng·h/mL
same,concentration at 4 h,[9],3270 ng/mL
same,Activity,L6 [10],inactive
same,half-life,[11],3.94 h
same,Activity,Mus musculus [12],Active
same,bioavailability,[13],33.7%
same,Activity,[14],inactive
same,Activity,Mus musculus [15],Active
same,Activity,Mus musculus [16],Active
same,AUC(0-t) at 24 h,[17],28900 ng·h/mL
same,Activity,Mus musculus [18],Active
same,IC50,[19],> 20000 nM
same,inhibition (INH),Cytochrome P450 3A4,Not Active
same,EC50,AMPK alpha2/beta1/gamma1,1200 nM
same,Activity,L6 [20],Dose-dependent effect
same,Activity,Mus musculus [21],Active
same,Drug metabolism,Liver microsomes,Not Active
same,Efficacy,[22],110%
same,inhibition (INH),Cytochrome P450 1A2,Not Active
same,Activity,Mus musculus [23],0.54 mM
same,Activity,Mus musculus [24],Active
same,Activity,Mus musculus [25],30%
same,AUC(0-inf),[26],17500 ng·h/mL
same,Activity,L6 [27],Dose-dependent effect
same,AUC(0-inf),[28],29500 ng·h/mL
same,Activity,Mus musculus [29],Active
